pIC50, pKd: −log10 of the molar value. Calls of active or inactive are those of the source. A value given as a limit tells only on which side of the number the result lay.

Results on seven compounds are retold here after ChEMBL document CHEMBL4311956, “A Qualified Success: Discovery of a New Series of ATAD2 Bromodomain Inhibitors with a Novel Binding Mode Using High-Throughput Screening and Hit Qualification” (J Med Chem, 2019).

Assay [1] has as its target T1, ATPase family AAA domain-containing protein 2 (Homo sapiens) (UniProt Q6PL18).
T1 sequence (whole entry): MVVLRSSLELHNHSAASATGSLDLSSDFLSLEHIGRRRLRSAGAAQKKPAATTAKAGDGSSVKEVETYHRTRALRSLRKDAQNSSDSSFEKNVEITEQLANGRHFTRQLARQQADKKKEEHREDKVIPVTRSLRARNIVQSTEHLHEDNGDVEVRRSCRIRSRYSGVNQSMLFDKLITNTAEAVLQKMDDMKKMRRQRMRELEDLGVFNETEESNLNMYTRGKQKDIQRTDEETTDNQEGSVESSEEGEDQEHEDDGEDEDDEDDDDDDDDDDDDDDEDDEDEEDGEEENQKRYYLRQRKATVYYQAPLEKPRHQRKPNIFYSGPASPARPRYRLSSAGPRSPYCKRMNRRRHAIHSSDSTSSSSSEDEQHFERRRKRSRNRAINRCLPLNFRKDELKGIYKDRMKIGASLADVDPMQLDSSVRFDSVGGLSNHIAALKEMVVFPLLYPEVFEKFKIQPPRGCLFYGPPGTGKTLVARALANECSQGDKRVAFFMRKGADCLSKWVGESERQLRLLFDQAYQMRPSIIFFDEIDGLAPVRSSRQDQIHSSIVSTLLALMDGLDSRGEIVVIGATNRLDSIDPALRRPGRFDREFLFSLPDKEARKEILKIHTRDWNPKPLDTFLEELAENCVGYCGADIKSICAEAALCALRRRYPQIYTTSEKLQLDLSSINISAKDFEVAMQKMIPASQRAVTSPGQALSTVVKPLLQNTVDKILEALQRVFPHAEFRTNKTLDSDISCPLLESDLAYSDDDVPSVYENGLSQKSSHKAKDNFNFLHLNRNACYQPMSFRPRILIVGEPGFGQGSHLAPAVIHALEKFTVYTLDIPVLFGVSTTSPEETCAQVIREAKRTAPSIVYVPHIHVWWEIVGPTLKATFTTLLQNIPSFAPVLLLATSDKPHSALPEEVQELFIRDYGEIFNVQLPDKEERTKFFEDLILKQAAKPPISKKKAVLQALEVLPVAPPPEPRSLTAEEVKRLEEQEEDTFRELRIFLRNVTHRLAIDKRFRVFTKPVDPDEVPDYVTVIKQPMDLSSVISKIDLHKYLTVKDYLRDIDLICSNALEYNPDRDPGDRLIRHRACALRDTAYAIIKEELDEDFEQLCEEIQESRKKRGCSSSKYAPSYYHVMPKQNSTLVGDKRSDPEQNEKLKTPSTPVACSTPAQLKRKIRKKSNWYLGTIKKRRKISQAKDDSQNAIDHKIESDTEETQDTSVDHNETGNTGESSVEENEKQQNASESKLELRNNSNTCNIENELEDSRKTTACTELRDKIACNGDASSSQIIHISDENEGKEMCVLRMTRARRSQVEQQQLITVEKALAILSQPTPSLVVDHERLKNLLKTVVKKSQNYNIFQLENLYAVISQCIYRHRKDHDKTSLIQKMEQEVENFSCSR
As to the kind of experiment: Binding affinity to 15N-labelled ATAD2 (981 to 1108 residues) (unknown origin) at 100 uM by 1H-15N HSQC NMR analysis. The method in brief: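 15N–1H HSQC spectra of labelled ATAD2 bromodomain recorded with and without compound at 100 μM. Binding is judged from spectral changes.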

Assay [2] deals with T1, ATPase family AAA domain-containing protein 2 (Homo sapiens). The experiment in a line: Displacement of SGRG-K(Ac)-GG-K(Ac)-GLG-K(Ac)-GGAKRHRKV-biotin) from His6/FLAG-tagged TEV fused ATAD2 bromodomain (981 to 1121 residues) (unknown origin) expressed in Escherichia coli BL21(DE3) cells at 10 uM after 30 mins by TR-FRET assay relative to control.
Assay [3] deals with T2, ATPase family AAA domain-containing protein 2 (Homo sapiens, UniProt Q6PL18).
T2 sequence (Q6PL18 whole entry): T1 sequence (whole entry)
As to the kind of experiment: Displacement of SGRG-K(Ac)-GG-K(Ac)-GLG-K(Ac)-GGAKRHRKV-biotin) from His6/FLAG-tagged TEV fused ATAD2 bromodomain (981 to 1121 residues) (unknown origin) expressed in Escherichia coli BL21(DE3) cells after 30 mins by TR-FRET assay.

For assay [4], the target named is Bromodomain-containing protein 4 (Homo sapiens, UniProt O60885, Y390A). The experiment in a line: Displacement of Alexa Fluor 647 labelled ligand from His6-tagged BRD4 BD1 (1 to 477 residues)/BD2 Y390A mutant (unknown origin) after 30 mins by TR-FRET assay. The method in brief: (§1)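 BET selectivity by TR-FRET fluoroligand displacement. Uses tandem BET bromodomain constructs carrying a mutation in the non-assayed bromodomain.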
Background: Time-resolved FRET reads energy transfer from a long-lived donor to a nearby acceptor.

Assay [5] addresses Bromodomain-containing protein 4 (Homo sapiens, UniProt O60885, Y97A). The experiment in a line: Displacement of Alexa Fluor 647 labelled ligand from His6-tagged BRD4 BD2 (1 to 477 residues)/BD1 Y97A mutant (unknown origin) after 30 mins by TR-FRET assay. The method in brief:
as §1

The target in assay [6] is T1, ATPase family AAA domain-containing protein 2 (Homo sapiens). The experiment in a line: Binding affinity to His6/FLAG-tagged TEV fused ATAD2 bromodomain (950 to 1148 residues) (unknown origin) expressed in Escherichia coli BL21(DE3) cells by surface plasmon resonance. The method in brief:
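SPR screen of concentration–response up to 100 μM. Wild-type ATAD2 and a Y1021A/N1064A mutant lacking the acetyl-lysine binding motif were run in parallel. Hits were classed as binding, nonbinding or linear binding (nonsaturating response, calculated Kd above the top concentration).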
In general terms: Surface plasmon resonance follows binding to a sensor surface in real time, without labels.

Assay [7] addresses T2, ATPase family AAA domain-containing protein 2. As to the kind of experiment: Displacement of Alexa Fluor 488 labelled ligand from ATAD2 bromodomain (981 to 1121 residues) (unknown origin) expressed in Escherichia coli BL21(DE3) cells after 30 mins by TR-FRET assay.
For assay [8] the target is unchanged. As to the kind of experiment: Binding affinity to human partial length ATAD2A (Q981 to R1108 residues) expressed in Escherichia coli BL21(DE3) cells after 1 hr by competitive binding assay.
The target is the same in assay [9]. The experiment in a line: Displacement of biotinylated H4 peptide from His6/FLAG-tagged TEV fused ATAD2 bromodomain (950 to 1148 residues) (unknown origin) expressed in Escherichia coli BL21(DE3) cells after 30 mins by TR-FRET assay. The gist of the method: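 TR-FRET acetylated-peptide displacement assay using 6H-Flag-tev ATAD2(950–1148). Used for the HTS: single-concentration primary screen with digital plate-pattern correction, then replated duplicate retest and dose–response. A curve-fit cutoff of IC50 > 30 μM applies.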

Assay [10] concerns the target T1, ATPase family AAA domain-containing protein 2 (Homo sapiens). The experiment in a line: Displacement of SGRG-K(Ac)-GG-K(Ac)-GLG-K(Ac)-GGAKRHRKV-biotin) from His6/FLAG-tagged TEV fused ATAD2 bromodomain (981 to 1121 residues) (unknown origin) expressed in Escherichia coli BL21(DE3) cells up to 10 uM after 30 mins by TR-FRET assay.
For assay [11] the target is unchanged. The experiment in a line: Displacement of SGRG-K(Ac)-GG-K(Ac)-GLG-K(Ac)-GGAKRHRKV-biotin) from His6/FLAG-tagged TEV fused ATAD2 bromodomain (981 to 1121 residues) (unknown origin) expressed in Escherichia coli BL21(DE3) cells at 100 to 300 uM after 30 mins by TR-FRET assay relative to control.

A word on the inhibition: it is the drop in the measured response relative to a control, in per cent. For orientation: pIC50 means −log10 of the IC50, conventionally taken in molar units. Higher therefore signals a small IC50. For the compound `O=C(CN1C(=O)NC(CCc2ccccc2)C1=O)Nc1ccc(Cl)c(S(=O)(=O)N2CCCCC2)c1` (configuration not stated), the result in assay [1] and in [6] was Active. Also, the inhibition in [2] worked out at 48%. Further, the pIC50 in [3] was 5.50; in [4], less than 4.30; in assay [5], less than 4.30.
As for `CC1CCCN(S(=O)(=O)c2cc(NC(=O)CN3C(=O)CNC3=O)ccc2Br)C1` (configuration not stated), the pIC50 in [4] is less than 4.30; in assay [5] it was 4.50; in [7], 6.20.
A word on the pKd: it is −log10 of the Kd, conventionally taken in molar units. High values mean a low Kd, low ones a high Kd. In [8], `CCOC(=O)Nc1cc(-c2ccc(C)c(NS(C)(=O)=O)c2)nn2c(C)nnc12` showed a negative logarithm of the Kd (pKd) of 4.36.
Turning to `O=C(CNC(=O)C1CCCCC1)Nc1ccc(Cl)c(S(=O)(=O)N2CCCCC2)c1`, the outcome in assay [1] and in [6] was Active. In [2], the inhibition was found to be 29%. Also, the pIC50 in assay [3] was less than 4.00; in assay [4] it was less than 4.30; in [5] it was less than 4.30.
In the case of `Cc1ccc(NC(=O)CN2C(=O)NC(Cc3ccccc3)C2=O)cc1S(=O)(=O)N1CCCCC1` (configuration not stated), the result in [1] and in assay [6] was Active. The inhibition in assay [2] was 18%. Further, the pIC50 in assay [3] was less than 4.00; in assay [4], less than 4.30; in assay [5], less than 4.30.
Regarding `CN1CCN(c2nc(C(=O)c3ccccc3)c3cnn(C)c3n2)CC1`, the negative logarithm of the IC50 (pIC50) in [9] was 7.52. Further, the outcome in assay [10] and in [1] was inactive.
`CCC(=O)Nc1ccc(Cl)c(S(=O)(=O)N2CCCCC2)c1` showed a pIC50 in assay [3] of 4.10. The compound further gave an Activity in assay [11] of 45 to 55%.
